As a reminder, the IC50 is the point on the concentration scale where inhibition reaches its midpoint.

The record followed here is ChEMBL document CHEMBL1275352, “Selection of evodiamine as a novel topoisomerase I inhibitor by structure-based virtual screening and hit optimization of evodiamine derivatives as antitumor agents” (J Med Chem, 2010).

Molecules are shown by their SMILES. Calls of active or inactive are those of the source. The rule behind the calls is not given here.

In experiment [1] the test system is A549. Kind of experiment: Cytotoxicity against human A549 cells after 3 days by MTT assay. It is filed as functional, cell-based.
The test system of experiment [2] is MDA-MB-435. Kind of experiment: Cytotoxicity against human MDA-MB-435 cells after 3 days by MTT assay. In kind it is functional, cell-based.
The subject of experiment [3] is HCT-116. Kind of experiment: Cytotoxicity against human HCT116 cells after 3 days by MTT assay. In kind it is functional, cell-based. The following applies: HCT-116, 72 h. Background: Formazan colour is commonly taken as a measure of viable cells.
The target of experiment [4] is T1, DNA topoisomerase 1 (Homo sapiens) (UniProt P11387).
T1 sequence (whole entry): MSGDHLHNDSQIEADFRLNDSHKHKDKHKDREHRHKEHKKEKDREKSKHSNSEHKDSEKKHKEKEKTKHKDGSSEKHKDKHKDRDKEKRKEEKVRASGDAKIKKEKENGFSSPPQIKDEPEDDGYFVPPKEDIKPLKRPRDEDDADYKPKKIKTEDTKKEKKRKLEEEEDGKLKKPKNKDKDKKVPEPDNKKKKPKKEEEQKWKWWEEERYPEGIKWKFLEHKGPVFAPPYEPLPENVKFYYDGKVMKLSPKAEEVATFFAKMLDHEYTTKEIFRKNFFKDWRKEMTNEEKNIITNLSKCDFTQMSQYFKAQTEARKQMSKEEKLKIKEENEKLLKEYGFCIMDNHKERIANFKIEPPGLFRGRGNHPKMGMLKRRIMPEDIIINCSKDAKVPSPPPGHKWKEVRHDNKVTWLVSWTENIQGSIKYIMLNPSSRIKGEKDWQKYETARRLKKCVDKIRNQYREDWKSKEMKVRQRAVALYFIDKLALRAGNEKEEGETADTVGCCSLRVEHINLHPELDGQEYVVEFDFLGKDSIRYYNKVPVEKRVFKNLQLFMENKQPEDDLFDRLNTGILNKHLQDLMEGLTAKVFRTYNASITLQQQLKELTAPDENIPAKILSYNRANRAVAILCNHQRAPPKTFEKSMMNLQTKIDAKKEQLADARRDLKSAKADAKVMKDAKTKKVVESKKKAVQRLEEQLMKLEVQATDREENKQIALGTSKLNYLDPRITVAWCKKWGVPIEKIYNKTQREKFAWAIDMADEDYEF
Kind of experiment: Inhibition of DNA topoisomerase 1-mediated supercoiled Escherichia coli pBR322 DNA relaxation at 100 uM by UV transilluminator analysis. The following applies: 500 uM; in the assay text read “500 uM” for “100 uM”. An outline of the steps:
(§1)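 Purified topoisomerase I was incubated with supercoiled DNA, and inhibition of relaxation by the enzyme was scored. Compounds were tested at concentrations ranging from 1 to 500 μM; an initial screen was run at 500 μM and active compounds were retested at lower concentrations.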

The test system of experiment [5] is LoVo. Kind of experiment: Cytotoxicity against human LoVo cells after 3 days by MTT assay. It is filed as functional, cell-based.
Experiment [6] addresses T1, DNA topoisomerase 1 (Homo sapiens). The experiment in a line: Inhibition of DNA topoisomerase 1-mediated supercoiled Escherichia coli pBR322 DNA relaxation at 10 uM by UV transilluminator analysis. An outline of the steps:
as §1

Experiment [7] shares this target. The experiment in a line: Inhibition of DNA topoisomerase 1-mediated supercoiled Escherichia coli pBR322 DNA relaxation by UV transilluminator analysis. In short, it runs like this: as §1
The target is the same in experiment [8]. The experiment in a line: Inhibition of DNA topoisomerase 1-mediated supercoiled Escherichia coli pBR322 DNA relaxation at 1 to 50 uM by UV transilluminator analysis. In short, it runs like this: as §1
Setting [9] is: Homo sapiens, A549, 72 h, read-out: IC50.
The mark [10] stands for this setting: Homo sapiens, MDA-MB-435, 72 h, read-out: IC50.
Setting [11] is: Homo sapiens, LoVo, 72 h, read-out: IC50.

As for `CN1c2ccccc2C(=O)N2CCc3c(n(C(=O)c4ccc(F)cc4)c4ccccc34)C21` (configuration not stated), the IC50 in experiment [1] (setting [9]) worked out at 4.3 µM; in experiment [2] (setting [10]) it was 0.13 µM; in experiment [3], 5.1 µM.

Turning to `CN1c2ccccc2C(=O)N2CCc3c(n(C(=O)c4ccccc4F)c4ccccc34)C21` (configuration not stated), the values for the IC50 in experiment [1] (setting [9]), in experiment [2] (mda-mb-435) and in experiment [3] were 35 µM, “Not Active” and 89 µM, respectively.

Turning to `Nc1ccccc1Sc1ccc2c(=O)n3c4ccccc4nc3c3cccc1c23`, the inhibition result in experiment [4] was “Active”. For the same molecule, the IC50 entry in experiment [1] (a549), in experiment [5] (lovo) and in experiment [2] (mda-mb-435) was “Not Active” in each case.

As for `Cc1ccc(S(=O)(=O)c2cc3c(c4nsnc24)C(=O)c2ccccc2C3=O)cc1`, the inhibition entry in experiment [6] and in experiment [4] was “Active” in each case. Moreover, the inhibition entry in experiment [7] was “Dose-dependent effect”. Also, the half-inhibitory concentration (IC50) in experiment [1] (setting [9]) is 0.5 µM; in experiment [5] (setting [11]), 43 µM; in experiment [2] (setting [10]), 25 µM.

On to `CCCOc1ccc(-c2nc3s/c(=C4\C(=O)N(CC(=O)O)c5ccccc54)c(=O)n3n2)cc1`, for which the inhibition result in experiment [6] and in experiment [4] was “Active” in each case. Besides, in experiment [7], the inhibition result is “Dose-dependent effect”. For the same molecule, the IC50 result in experiment [1] (a549), in experiment [5] (lovo) and in experiment [2] (mda-mb-435) was “Not Active” throughout.

On to `Cc1ccc(C(=O)n2c3c(c4ccccc42)CCN2C(=O)c4ccccc4N(C)C32)cc1` (configuration not stated), for which the figures for the IC50 in experiment [1] (setting [9]), in experiment [2] (setting [10]) and in experiment [3] were 3 µM, 0.038 µM and 4.3 µM, respectively.

As for `COc1ccc(-c2nc3c4c(-c5ccccc5)c(-c5ccccc5)oc4ncn3n2)cc1OC`, the IC50 result is “Not Active” in experiment [1] (a549), 75 µM in experiment [5] (setting [11]) and “Not Active” in experiment [2] (mda-mb-435).

For `O=c1c2ccccc2nc2c3ccccc3c(Sc3nnc4ccccn34)nn12`, the IC50 result in experiment [1] (a549), in experiment [5] (lovo) and in experiment [2] (mda-mb-435) was “Not Active” in each case.

Consider `c1ccc2c(OCc3nc4c5c6c(sc5ncn4n3)CCCCC6)cccc2c1`, for which the IC50 entry in experiment [1] (a549), in experiment [5] (lovo) and in experiment [2] (mda-mb-435) was “Not Active” each time.

As for `CN1c2ccccc2C(=O)N2CCc3c(n(C(=O)c4cccc(Cl)c4)c4ccccc34)C21` (configuration not stated), the half-inhibitory concentration (IC50) came to 2.9 µM in experiment [1] (setting [9]), 0.051 µM in experiment [2] (setting [10]) and 3.3 µM in experiment [3].

`COc1ccc(C(=O)n2c3c(c4ccccc42)CCN2C(=O)c4ccccc4N(C)C32)cc1` (configuration not stated): the IC50 in experiment [1] (setting [9]) was 74 µM; in experiment [2] (mda-mb-435), “Not Active”; in experiment [3], 45 µM.

With `CN1c2ccccc2C(=O)N2CCc3c(n(C(=O)c4ccccc4Cl)c4ccccc34)C21` (configuration not stated), the IC50 in experiment [1] (setting [9]) amounted to 14 µM; in experiment [2] (setting [10]), 0.18 µM; in experiment [3], 4.7 µM.

`CCn1c2c(c3ccccc31)CCN1C(=O)c3ccccc3N(C)C21` (configuration not stated): the IC50 result in experiment [1] (a549), in experiment [5] (lovo) and in experiment [2] (mda-mb-435) was “Not Active” each time.

Consider `CN1c2ccccc2C(=O)N2CCc3c(n(C(=O)c4ccc(Cl)cc4)c4ccccc34)C21` (configuration not stated), for which the inhibition entry in experiment [4] was “Active”. Also, the IC50 in experiment [1] (setting [9]) is 0.86 µM; in experiment [2] (setting [10]), 0.049 µM; in experiment [3], 2.6 µM.

Consider `CCCNC(=O)Cn1c2ccccc2[n+]2nc3c(cc12)-c1cccc2cccc-3c12`, for which the inhibition result in experiment [8] and in experiment [4] was “Active” each time. Also, the results for the IC50 in experiment [1] (setting [9]), in experiment [5] (setting [11]) and in experiment [2] (setting [10]) were 37 µM, 26 µM and 77 µM, respectively.

Consider `O=S(=O)(c1ccccc1)c1cc2c(O)c3c(ccc4cccnc43)c(O)c2c2ncccc12`, for which the results for the IC50 in experiment [1] (setting [9]), in experiment [5] (lovo) and in experiment [2] (mda-mb-435) were 120 µM, “Not Active” and “Not Active”, respectively.

Consider `CN1c2ccccc2C(=O)N2CCc3c(n(C(=O)c4ccc(Cl)cc4Cl)c4ccccc34)C21` (configuration not stated), for which the IC50 amounted to 5.3 µM in experiment [1] (setting [9]), 0.39 µM in experiment [2] (setting [10]) and 3.8 µM in experiment [3].

Consider `CCOC(=O)C1=C(C)N=c2s/c(=C3\C(=O)N(CC)c4ccccc43)c(=O)n2C1c1ccccc1` (configuration not stated), for which the IC50 entry in experiment [1] (a549), in experiment [5] (lovo) and in experiment [2] (mda-mb-435) was “Not Active” throughout.

Regarding `Cc1ccc(-c2csc3nc4c5ccccc5c(Cl)nn4c(=O)c23)cc1C`, the inhibition entry in experiment [4] is “Active”. In addition, the IC50 entry is “Not Active” in experiment [1] (a549), 190 µM in experiment [5] (setting [11]) and “Not Active” in experiment [2] (mda-mb-435).

Turning to `CN1c2ccccc2C(=O)N2CCc3c(n(C(=O)c4ccc([N+](=O)[O-])cc4)c4ccccc34)C21` (configuration not stated), the IC50 in experiment [1] (setting [9]) was found to be 2.8 µM; in experiment [2] (setting [10]) it was 0.55 µM; in experiment [3], 4.1 µM.

On to `CCOC(=O)Cn1c2c(c3ccccc31)CCN1C(=O)c3ccccc3N(C)C21` (configuration not stated), for which the IC50 entry in experiment [1] (a549) was “Not Active”; in experiment [5] (lovo), “Not Active”; in experiment [2] (setting [10]), 150 µM.

Consider `CN1c2ccccc2C(=O)N2CCc3c(n(Cc4ccccc4Cl)c4ccccc34)C21` (configuration not stated), for which the IC50 was 29 µM in experiment [1] (setting [9]), 74 µM in experiment [5] (setting [11]) and 42 µM in experiment [2] (setting [10]).

Take `CC[C@@]1(O)C(=O)OCc2c1cc1n(c2=O)Cc2cc3ccccc3nc2-1` [CAMPTOTHECIN]: the IC50 in experiment [1] (setting [9]) came to 0.057 µM; in experiment [5] (setting [11]), 3.1 µM; in experiment [2] (setting [10]), 0.71 µM.

Take `Cc1cc2nc3s/c(=C4\C(=O)N(CC(=O)O)c5ccccc54)c(=O)n3c2cc1C`: the inhibition result in experiment [8] and in experiment [4] was “Active” in each case. The half-maximal inhibitory concentration (IC50) result in experiment [1] (a549) was “Not Active”; in experiment [5] (setting [11]), 240 µM; in experiment [2] (setting [10]), 170 µM.

With `COC(=O)c1cc(OCc2cccc(C(F)(F)F)c2)c2c(c1)Oc1nc3ccccc3nc1O2`, the IC50 result in experiment [1] (a549), in experiment [5] (lovo) and in experiment [2] (mda-mb-435) was “Not Active” in each case.

As for `Cc1ccccc1C(=O)n1c2c(c3ccccc31)CCN1C(=O)c3ccccc3N(C)C21` (configuration not stated), the IC50 in experiment [1] (setting [9]) worked out at 4.2 µM; in experiment [2] (setting [10]), 0.15 µM; in experiment [3], 3.9 µM.

With `CN1c2ccccc2C(=O)N2CCc3c(n(CC#N)c4ccccc34)C21` (configuration not stated), the values for the IC50 in experiment [1] (setting [9]), in experiment [5] (lovo) and in experiment [2] (setting [10]) were 220 µM, “Not Active” and 200 µM, respectively.

With `CCCCCN1C(=O)/C(=c2\sc3nc4ccccc4n3c2=O)c2ccccc21`, the IC50 result in experiment [1] (a549), in experiment [5] (lovo) and in experiment [2] (mda-mb-435) was “Not Active” each time.
